The subject of data set [1] is 4T1. Nature of the data set: Inhibition of metastasis in mouse 4T1 cells assessed as disruption in F-actin arrangement at 0.2 mM incubated for 24 hrs by Hoechst 33342 staining based confocal laser scanning microscopic method. The format is functional, cell-based. The gist of the method: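 After 24 h at 0.2 mM, 4T1 cells were stained for F-actin with Alexa Fluor 488 phalloidin and for nuclei with Hoechst 33342, then imaged by fluorescence for cytoskeletal arrangement and cell morphology.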

Data set [2] deals with 4T1. Put plainly: Antitumour activity against mouse 4T1 cells xenografted in BALB/c mouse assessed as reduction in number of Ki67 positive tumor cells at 10 mg/kg administered intratumorally and measured after 24 days by H and E staining based inverted optical microscopic method. The format is functional, organism-based. In outline: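 BALB/c mice bearing subcutaneous 4T1 tumours received 6 doses at 10 mg/kg body weight, matched for YSL monomer molar amount, with saline as control. Tumour sections were stained for H&E, CD31, Ki-67 and TUNEL. n = 5.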

For data set [3], the system named is 4T1. Put plainly: Induction of apoptosis in mouse 4T1 cells assessed as late apoptotic cells at 0.4 mM incubated for 24 hrs by Annexin V-FITC/PI based FACS analysis (reference value: 6.62%). The format is functional.
Data set [4] deals with 4T1. Put plainly: Induction of apoptosis in mouse 4T1 cells assessed as necrotic cells at 0.4 mM incubated for 24 hrs by Annexin V-FITC/PI based FACS analysis (reference value: 0.47%). The format is functional.
The target of data set [5] is Matrix metalloproteinase-9 (Mus musculus) (UniProt P41245). Put plainly: Residual MMP9 activity in mouse 4T1 cells at 0.2 mM incubated for 24 hrs by coomassie brilliant blue staining based gelatin zymography assay relative to control.
Matrix metalloproteinase-9 (Mus musculus), sequence (P41245 whole entry): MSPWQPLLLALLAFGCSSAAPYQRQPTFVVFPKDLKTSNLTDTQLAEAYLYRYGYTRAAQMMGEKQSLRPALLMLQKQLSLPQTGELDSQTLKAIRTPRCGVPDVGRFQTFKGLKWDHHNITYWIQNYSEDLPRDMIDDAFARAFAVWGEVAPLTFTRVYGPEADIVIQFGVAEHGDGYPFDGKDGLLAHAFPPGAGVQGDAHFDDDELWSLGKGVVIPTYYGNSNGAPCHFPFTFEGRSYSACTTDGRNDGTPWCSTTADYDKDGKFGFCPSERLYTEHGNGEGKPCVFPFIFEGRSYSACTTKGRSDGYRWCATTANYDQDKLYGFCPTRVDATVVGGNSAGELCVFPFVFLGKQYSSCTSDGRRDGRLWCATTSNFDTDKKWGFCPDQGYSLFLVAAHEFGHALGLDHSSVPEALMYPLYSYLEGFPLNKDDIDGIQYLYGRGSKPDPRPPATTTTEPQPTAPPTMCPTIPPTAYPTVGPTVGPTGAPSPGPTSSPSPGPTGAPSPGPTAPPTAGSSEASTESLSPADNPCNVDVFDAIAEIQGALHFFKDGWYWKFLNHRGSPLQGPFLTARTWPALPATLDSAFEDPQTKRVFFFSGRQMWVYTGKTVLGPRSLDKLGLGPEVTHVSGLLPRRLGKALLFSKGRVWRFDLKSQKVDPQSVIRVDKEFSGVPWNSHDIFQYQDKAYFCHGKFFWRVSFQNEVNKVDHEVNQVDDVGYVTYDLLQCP
The test system of the next data set is Erythrocyte. Put plainly: Hemolytic activity in BALB/c mouse RBC at 3.2 mM incubated for 2 hrs by UV-Vis spectrophotometric analysis. The format is ADME, cell-based. Particulars: 3200 µM. In outline:
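Hemolysis assay on red blood cells with dendrimers up to 3.2 mM. Result is expressed as hemolysis rate, with under 5% taken as acceptable.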

For data set [6], the system named is 4T1. Nature of the data set: Induction of apoptosis in mouse 4T1 cells assessed as viable cells at 0.4 mM incubated for 24 hrs by Annexin V-FITC/PI based FACS analysis (reference value: 92.2%). The format is functional. Particulars: 4T1, 24 h, read-out: Activity.
The subject of data set [7] is 4T1. Nature of the data set: Induction of cell cycle arrest in mouse 4T1 cells assessed as accumulation at S phase at 0.4 mM incubated for 24 hrs by PI staining based flow cytometric analysis (Rvb =42.35%). The format is functional.

Here are results for one compound from ChEMBL document CHEMBL4406918, “Inhibitory Effects of Multivalent Polypeptides on the Proliferation and Metastasis of Breast Cancer Cells” (ACS Med Chem Lett, 2019).

Molecules are shown by their SMILES. Calls of active or inactive are those of the source. No cut-off for these calls is given here.

Take `COC(=O)[C@H](CCCCNC(=O)[C@H](CCCCNC(=O)[C@H](CCCCNC(=O)[C@H](CC(C)C)NC(=O)[C@H](CO)NC(=O)[C@@H](N)Cc1ccc(O)cc1)NC(=O)[C@H](CC(C)C)NC(=O)[C@H](CO)NC(=O)[C@@H](N)Cc1ccc(O)cc1)NC(=O)[C@H](CCCCNC(=O)[C@H](CC(C)C)NC(=O)[C@H](CO)NC(=O)[C@@H](N)Cc1ccc(O)cc1)NC(=O)[C@H](CC(C)C)NC(=O)[C@H](CO)NC(=O)[C@@H](N)Cc1ccc(O)cc1)NC(=O)[C@H](CCCCNC(=O)[C@H](CCCCNC(=O)[C@H](CC(C)C)NC(=O)[C@H](CO)NC(=O)[C@@H](N)Cc1ccc(O)cc1)NC(=O)[C@H](CC(C)C)NC(=O)[C@H](CO)NC(=O)[C@@H](N)Cc1ccc(O)cc1)NC(=O)[C@H](CCCCNC(=O)[C@H](CC(C)C)NC(=O)[C@H](CO)NC(=O)[C@@H](N)Cc1ccc(O)cc1)NC(=O)[C@H](CC(C)C)NC(=O)[C@H](CO)NC(=O)[C@@H](N)Cc1ccc(O)cc1`: the “F-actin disruption (qualitative)” value in the data set with 4T1 [1] is “Active”. The outcome with 4T1 [2] was Active. The Activity is 56.2% in the data set on 4T1 [3], 2.41% with 4T1 [4], “Non-Toxic” with Erythrocyte and 46.42% with 4T1 [7]. This compound came in with a residual activity in data set [5] of 34%. For the same compound, in the data set with 4T1 [6], the viability at 400 µM came to 37.5%.
